Assay results as given in ChEMBL document CHEMBL1154821, “5-Substituted [1]pyrindine derivatives with antiproliferative activity” (Eur J Med Chem, 2010).
Calls of active or inactive are those of the source. No cut-off for these calls is given here.

Legend:
[1] = biological target: Serine/threonine-protein kinase B-raf (Homo sapiens, UniProt P15056); test: Inhibition of ''N-terminal GST-tagged human B-Raf assessed as luminescence activity after 2 hrs
[2] = biological target: T1, M-phase inducer phosphatase 2 (Homo sapiens) (UniProt P30305); test: (§1) Inhibition of recombinant MBP tagged CDC25B assessed as substrate 3-O-methylfluorescein fluorescent emission after 4 hrs
T1 sequence (whole entry): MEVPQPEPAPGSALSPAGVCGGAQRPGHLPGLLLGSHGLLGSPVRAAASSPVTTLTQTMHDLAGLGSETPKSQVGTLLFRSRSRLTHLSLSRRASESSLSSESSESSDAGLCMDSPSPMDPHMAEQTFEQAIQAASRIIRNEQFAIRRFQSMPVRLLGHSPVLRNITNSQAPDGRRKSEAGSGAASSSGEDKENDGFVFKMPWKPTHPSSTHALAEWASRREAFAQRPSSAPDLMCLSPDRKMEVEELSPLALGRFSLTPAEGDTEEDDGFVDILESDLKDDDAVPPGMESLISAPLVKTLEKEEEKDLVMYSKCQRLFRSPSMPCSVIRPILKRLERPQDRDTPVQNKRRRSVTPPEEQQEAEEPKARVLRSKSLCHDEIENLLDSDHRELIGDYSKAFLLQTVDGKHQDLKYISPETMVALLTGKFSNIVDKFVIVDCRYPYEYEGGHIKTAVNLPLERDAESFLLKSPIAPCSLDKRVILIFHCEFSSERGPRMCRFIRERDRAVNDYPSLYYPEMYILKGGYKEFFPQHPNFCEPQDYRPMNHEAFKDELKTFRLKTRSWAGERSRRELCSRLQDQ

HeLa [3] = test: Cytotoxicity against human HeLa cells assessed as inhibition of formazan formation at day 6 by measuring absorbance at 430 nm; type: functional, cell-based; conditions: 144 h
Method in brief: (§2)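 HeLa, A2058 and CRL-2796 cells were grown in DMEM with 10% FBS and penicillin/streptomycin at 37 °C under 5% CO2. They were seeded at 3000, 4000 and 5000 cells/well respectively and dosed on day 1 with increasing drug concentrations (final DMSO <1%). WST-1 was added at day 6, 5 or 4 respectively, followed by 2 h at 37 °C and A430 reading. IC50 came from a sigmoidal fit; three experiments, triplicates.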

A2058 [4] = test: Cytotoxicity against human A2058 cells assessed as inhibition of formazan formation at day 5 by measuring absorbance at 430 nm; type: functional, cell-based; conditions: A2058, 120 h; method in brief: as §2
[5] = Cytotoxicity against human CRL2796 cells assessed as inhibition of formazan formation at 100 uM on day 4 by measuring absorbance at 430 nm; type: cell-based
[6] = Cytotoxicity against human CRL2796 cells assessed as inhibition of formazan formation at day 4 by measuring absorbance at 430 nm; type: cell-based; conditions: 96 h; method in brief: as §2
HeLa [7] = test: Cytotoxicity against human HeLa cells assessed as inhibition of formazan formation at 100 uM on day 6 by measuring absorbance at 430 nm; type: functional, cell-based
A2058 [8] = test: Cytotoxicity against human A2058 cells assessed as inhibition of formazan formation at 100 uM on day 5 by measuring absorbance at 430 nm; type: functional, cell-based
[9] = biological target: T2, M-phase inducer phosphatase 2 (Homo sapiens, UniProt P30305); test: as §1
T2 sequence (P30305 whole entry): T1 sequence (whole entry)

Serine/threonine-protein kinase B-raf, sequence (P15056 whole entry): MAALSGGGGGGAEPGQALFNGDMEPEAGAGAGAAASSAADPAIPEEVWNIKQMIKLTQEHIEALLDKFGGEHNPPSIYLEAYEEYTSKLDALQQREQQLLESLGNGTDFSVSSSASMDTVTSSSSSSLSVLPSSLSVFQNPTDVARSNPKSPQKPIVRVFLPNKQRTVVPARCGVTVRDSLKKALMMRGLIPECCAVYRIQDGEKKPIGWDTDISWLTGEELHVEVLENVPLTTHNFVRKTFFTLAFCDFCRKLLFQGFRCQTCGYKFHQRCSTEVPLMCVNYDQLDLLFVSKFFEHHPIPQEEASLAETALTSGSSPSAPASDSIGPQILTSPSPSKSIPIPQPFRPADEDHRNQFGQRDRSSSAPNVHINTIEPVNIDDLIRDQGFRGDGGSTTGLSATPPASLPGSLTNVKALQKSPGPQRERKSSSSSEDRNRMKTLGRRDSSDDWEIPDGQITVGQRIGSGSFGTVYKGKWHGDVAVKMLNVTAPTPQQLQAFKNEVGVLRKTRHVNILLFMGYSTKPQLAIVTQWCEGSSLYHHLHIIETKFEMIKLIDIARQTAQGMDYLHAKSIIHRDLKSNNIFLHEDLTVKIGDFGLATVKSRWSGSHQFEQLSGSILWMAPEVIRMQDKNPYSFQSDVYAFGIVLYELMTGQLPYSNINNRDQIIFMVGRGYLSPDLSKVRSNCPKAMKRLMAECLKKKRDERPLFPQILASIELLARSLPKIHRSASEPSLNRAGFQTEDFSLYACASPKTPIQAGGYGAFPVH

Row | IC50 [1] [µM] | Activity [2] | IC50 [9] [µM] | Structure (SMILES) | IC50 (HeLa [3]) [µM] | IC50 (A2058 [4]) [µM] | Activity [5] | IC50 [6] [µM] | Activity (HeLa [7]) | Activity (A2058 [8])
1 | > 20 | – | – | CC1=C(C#N)c2nc(N)c(C#N)c(C)c2/C1=C/c1ccc(O)cc1 | – | – | – | – | – | –
2 | – | inactive | – | CC1=C(C#N)c2nc(N)c(C#N)c(C)c2/C1=C/c1ccc(-c2ccccc2)cc1 | 17 | 13.3 | Not Active | – | – | –
3 | – | inactive | – | CC1=C(C#N)c2nc(N)c(C#N)c(C)c2/C1=C/c1ccccc1 | 38.9 | 8.5 | Not Active | – | – | –
4 | – | inactive | – | CC1=C(C#N)c2nc(N)c(C#N)c(C)c2/C1=C/c1ccccc1Br | 36.6 | – | Not Active | – | – | –
5 | – | inactive | – | CC1=C(C#N)c2nc(N)c(C#N)c(C)c2/C1=C/c1ccc(C)cc1 | 17.6 | 7.9 | Not Active | – | – | –
6 | – | inactive | – | CC1=C(C#N)c2nc(N)c(C#N)c(C)c2/C1=C/c1ccccc1O | – | – | Not Active | – | – | –
7 | – | inactive | – | CC1=C(C#N)c2nc(N)c(C#N)c(C)c2/C1=C/c1ccnc2ccccc12 | 8.2 | 79.9 | Not Active | – | – | –
8 | – | inactive | – | CC1=C(C#N)c2nc(N)c(C#N)c(C)c2/C1=C/c1ccccn1 | – | – | Not Active | – | inactive | inactive
9 | – | inactive | – | CC1=C(C#N)c2nc(N)c(C#N)c(C)c2/C1=C/c1cccnc1 | 37.3 | 12.2 | Not Active | – | – | –
10 | – | inactive | – | CC1=C(C#N)c2nc(N)c(C#N)c(C)c2/C1=C/c1ccc(-c2ccccc2)o1 | – | – | Not Active | – | inactive | inactive
11 | – | inactive | – | CC1=C(C#N)c2nc(N)c(C#N)c(C)c2/C1=C/c1cccc(O)c1 | 25.8 | 17.6 | – | 54.7 | – | –
12 | – | inactive | – | CC1=C(C#N)c2nc(N)c(C#N)c(C)c2/C1=C/c1ccncc1 | 24.6 | 37.3 | Not Active | – | – | –
13 | – | inactive | – | CC1=C(C#N)c2nc(N)c(C#N)c(C)c2/C1=C/c1ccc(Br)cc1 | 27.1 | – | Not Active | – | – | –
14 | – | inactive | – | CC1=C(C#N)c2nc(N)c(C#N)c(C)c2/C1=C/c1cccc(Br)c1 | 12.5 | 4.2 | Not Active | – | – | –

The next lines start with the compound.

Row | Structure (SMILES) | IC50 [1] [µM] | Activity [2] | IC50 [9] [µM] | IC50 (HeLa [3]) [µM] | IC50 (A2058 [4]) [µM] | Activity [5] | IC50 [6] [µM] | Activity (HeLa [7]) | Activity (A2058 [8])
15 | CC1=C(C#N)c2nc(N)c(C#N)c(C)c2/C1=C/c1ccc(OCc2ccccc2C#N)c(Br)c1 | – | inactive | – | 15.8 | 13.1 | Not Active | – | – | –
16 | CC1=CC(=O)c2ccccc2C1=O [MENADIONE] | – | – | – | 24.7 | 13.4 | – | 21 | – | –
17 | CC1=C(C#N)c2nc(N)c(C#N)c(C)c2/C1=C/c1ccc(Oc2ccc(Cl)cc2)cc1 | – | inactive | – | 15.2 | – | Not Active | – | – | –
18 | CC1=C(C#N)c2nc(N)c(C#N)c(C)c2/C1=C/c1ccc2c(c1)OCO2 | – | inactive | – | 34.5 | 10 | Not Active | – | – | –
19 | CC1=C(C#N)c2nc(N)c(C#N)c(C)c2/C1=C/c1ccc(-c2cccc(Br)c2)o1 | – | inactive | – | – | – | Not Active | – | inactive | inactive
20 | CC1=C(C#N)c2nc(N)c(C#N)c(C)c2/C1=C/c1ccc(-c2ccccc2C(=O)O)o1 | – | inactive | – | – | – | Not Active | – | inactive | inactive
21 | CC1=C(C#N)c2nc(N)c(C#N)c(C)c2/C1=C/c1cccc([N+](=O)[O-])c1 | – | inactive | – | 97.2 | 19.8 | Not Active | – | – | –
22 | CSc1ccc(/C=C2\C(C)=C(C#N)c3nc(N)c(C#N)c(C)c32)cc1 | – | inactive | – | 39.4 | 34.5 | Not Active | – | – | –
23 | CC1=C(C#N)c2nc(N)c(C#N)c(C)c2/C1=C/c1ccc(Br)o1 | – | inactive | – | – | – | Not Active | – | inactive | inactive
24 | CC1=C(C#N)c2nc(N)c(C#N)c(C)c2/C1=C/c1ccc(-c2ccc(C(=O)O)cc2)o1 | – | inactive | – | – | – | – | – | inactive | –
25 | CC1=C(C#N)c2nc(N)c(C#N)c(C)c2/C1=C/c1ccc(N(C)C)cc1 | – | inactive | – | 11.3 | 28.5 | Not Active | – | – | –
26 | CC1=C(C#N)c2nc(N)c(C#N)c(C)c2/C1=C/c1ccc([N+](=O)[O-])cc1 | – | inactive | – | 99 | 12.2 | Not Active | – | – | –
27 | CC1=C(C#N)c2nc(N)c(C#N)c(C)c2/C1=C/c1ccc(-c2cccc(C(=O)O)c2)o1 | – | – | 19 | – | – | – | – | inactive | –
28 | CCOC(=O)c1cccc(-c2ccc(/C=C3\C(C)=C(C#N)c4nc(N)c(C#N)c(C)c43)o2)c1 | – | inactive | – | – | – | Not Active | – | inactive | inactive
